From ChEMBL document CHEMBL1149080, “Synthesis and structure-activity relationships of 2-phenyl-1-[(pyridinyl- and piperidinylmethyl)amino]-3-(1H-1,2,4-triazol-1-yl)propan-2-ols as antifungal agents” (2009)
Converted amounts (≈) assume the structure as drawn.

Legend:
Candida albicans = test: Antifungal activity against Candida albicans CA98001; assay type: functional
Summary of the method: (§1)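 Growth inhibition of each strain in vitro, following an earlier method; endpoint is MIC80, the lowest concentration giving 80% growth inhibition, in ng mL-1. Values are means of triplicate determinations, with standard deviation given.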

Aspergillus fumigatus = test: Antifungal activity against Aspergillus fumigatus AF98003; assay type: functional; summary of the method: as §1

SMILES | MIC80 (Candida albicans) [µg/mL] | MIC80 (Aspergillus fumigatus) [µg/mL]
OC(CNCc1ccncc1)(Cn1cncn1)c1ccc(F)cc1F (stereo unspecified) | 0.083 (≈ 0.24 µM) | > 30
OC(CNCc1cccnc1)(Cn1cncn1)c1ccc(F)cc1F (stereo unspecified) | 0.13 (≈ 0.376 µM) | > 30
CN(CC1CCN(C(=O)OC(C)(C)C)CC1)CC(O)(Cn1cncn1)c1ccc(Cl)cc1Cl (stereo unspecified) | 0.039 (≈ 0.0782 µM) | > 30
CCC(C)n1ncn(-c2ccc(N3CCN(c4ccc(OCC5COC(Cn6cncn6)(c6ccc(Cl)cc6Cl)O5)cc4)CC3)cc2)c1=O (stereo unspecified) [ITRACONAZOLE] |  | 0.42 (≈ 0.595 µM)
CN(CC1CCN(C(=O)OC(C)(C)C)CC1)CC(O)(Cn1cncn1)c1ccc(F)cc1F (stereo unspecified) | 0.153 (≈ 0.329 µM) | > 30
CC(C)(C)OC(=O)N1CCC(CNCC(O)(Cn2cncn2)c2ccc(F)cc2F)CC1 (stereo unspecified) | 0.027 (≈ 0.0598 µM) | > 30
OC(CNCc1ccccn1)(Cn1cncn1)c1ccc(Cl)cc1Cl (stereo unspecified) | 0.023 (≈ 0.0608 µM) | > 30
OC(CNCc1ccccn1)(Cn1cncn1)c1ccc(F)cc1F (stereo unspecified) | 0.22 (≈ 0.637 µM) | > 30
OC(CNCc1cccnc1)(Cn1cncn1)c1ccc(Cl)cc1Cl (stereo unspecified) | 0.037 (≈ 0.0978 µM) | > 30
OC(Cn1cncn1)(Cn1cncn1)c1ccc(F)cc1F [FLUCONAZOLE] | 0.19 (≈ 0.62 µM) | 
OC(CNCC1CCNCC1)(Cn1cncn1)c1ccc(Cl)cc1Cl (stereo unspecified) | 0.12 (≈ 0.312 µM) | > 30
CC(C)(C)OC(=O)N1CCC(CNCC(O)(Cn2cncn2)c2ccc(Cl)cc2Cl)CC1 (stereo unspecified) | 0.026 (≈ 0.0537 µM) | > 30
OC(CNCc1ccncc1)(Cn1cncn1)c1ccc(Cl)cc1Cl (stereo unspecified) | 0.036 (≈ 0.0952 µM) | > 30
OC(CNCC1CCNCC1)(Cn1cncn1)c1ccc(F)cc1F (stereo unspecified) | 1.41 (≈ 4.01 µM) | > 30
